Measured values published in ChEMBL document CHEMBL4480426, “Novel multi-target directed ligands based on annelated xanthine scaffold with aromatic substituents acting on adenosine receptor and monoamine oxidase B. Synthesis, in vitro and in silico studies” (Bioorg Med Chem, 2019).

Assays:
Adenosine receptor A3 = target: T1, Adenosine receptor A3 (Homo sapiens, UniProt P0DMS8); test: Displacement of [3H]PSB11 from recombinant human adenosine A3 receptor expressed in CHO cells; type: cell-based
T1 sequence (P0DMS8 whole entry): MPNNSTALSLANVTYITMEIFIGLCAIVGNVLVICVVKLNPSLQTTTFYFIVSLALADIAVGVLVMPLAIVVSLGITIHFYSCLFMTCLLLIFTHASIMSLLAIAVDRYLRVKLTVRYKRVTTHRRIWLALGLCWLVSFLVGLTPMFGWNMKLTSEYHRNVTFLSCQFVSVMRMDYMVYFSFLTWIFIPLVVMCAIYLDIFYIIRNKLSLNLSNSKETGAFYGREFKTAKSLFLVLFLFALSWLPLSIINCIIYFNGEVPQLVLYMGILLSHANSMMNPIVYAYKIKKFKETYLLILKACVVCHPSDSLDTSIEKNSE

[1] = target: T2, Amine oxidase [flavin-containing] B (Homo sapiens, UniProt P27338); test: Inhibition of recombinant human MAOB expressed in baculovirus infected BTI insect cells using p-tyramine as substrate preincubated for 30 mins followed by substrate addition and measured over 45 mins by horseradish peroxidase-Amplex Red-coupled fluorometric assay
T2 sequence (P27338 whole entry): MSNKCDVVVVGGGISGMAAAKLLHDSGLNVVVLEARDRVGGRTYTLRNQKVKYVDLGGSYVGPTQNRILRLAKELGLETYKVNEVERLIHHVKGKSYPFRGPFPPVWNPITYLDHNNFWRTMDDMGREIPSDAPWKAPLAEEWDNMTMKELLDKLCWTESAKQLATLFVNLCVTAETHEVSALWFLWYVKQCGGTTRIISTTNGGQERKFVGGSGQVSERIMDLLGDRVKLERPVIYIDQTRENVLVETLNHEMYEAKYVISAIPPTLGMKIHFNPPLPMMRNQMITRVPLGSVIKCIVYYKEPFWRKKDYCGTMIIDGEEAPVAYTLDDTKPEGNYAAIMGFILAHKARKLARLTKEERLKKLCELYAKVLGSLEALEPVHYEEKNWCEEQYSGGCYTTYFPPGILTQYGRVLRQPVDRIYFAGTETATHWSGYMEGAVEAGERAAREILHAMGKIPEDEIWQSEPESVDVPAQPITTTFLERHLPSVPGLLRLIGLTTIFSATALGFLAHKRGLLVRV
Outline: (§1)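 Human recombinant MAO-A or MAO-B enzyme. Activity detected fluorometrically with the Amplex Red monoamine oxidase assay.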

Adenosine receptor A2b = target: T3, Adenosine receptor A2b (Homo sapiens, UniProt P29275); test: Displacement of [3H]PSB603 from recombinant human adenosine A2b receptor expressed in HEK293 cells; type: cell-based
T3 sequence (P29275 whole entry): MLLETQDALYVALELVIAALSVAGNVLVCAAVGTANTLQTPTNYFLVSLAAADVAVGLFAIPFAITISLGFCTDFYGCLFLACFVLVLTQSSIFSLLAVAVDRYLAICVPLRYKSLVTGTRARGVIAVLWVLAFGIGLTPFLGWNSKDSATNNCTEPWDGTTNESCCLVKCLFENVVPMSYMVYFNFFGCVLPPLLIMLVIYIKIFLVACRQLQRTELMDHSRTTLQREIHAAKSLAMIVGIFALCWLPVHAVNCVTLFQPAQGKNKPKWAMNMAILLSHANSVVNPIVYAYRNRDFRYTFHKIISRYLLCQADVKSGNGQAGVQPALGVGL

Adenosine receptor A1 [2] = target: T4, Adenosine receptor A1 (Rattus norvegicus, UniProt P25099); test: Displacement of [3H]CCPA from adenosine A1 receptor in rat brain cortical membranes; type: cell membranes
T4 sequence (P25099 whole entry): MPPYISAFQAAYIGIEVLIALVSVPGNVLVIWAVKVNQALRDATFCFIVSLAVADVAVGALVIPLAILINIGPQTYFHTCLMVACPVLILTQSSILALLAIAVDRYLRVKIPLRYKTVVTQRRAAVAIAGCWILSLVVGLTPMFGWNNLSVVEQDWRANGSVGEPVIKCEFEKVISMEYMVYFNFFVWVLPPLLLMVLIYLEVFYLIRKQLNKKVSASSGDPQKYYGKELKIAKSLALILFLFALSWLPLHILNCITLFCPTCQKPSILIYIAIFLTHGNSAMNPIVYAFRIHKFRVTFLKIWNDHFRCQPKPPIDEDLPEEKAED

Adenosine receptor A2a = Adenosine receptor A2a (Homo sapiens, UniProt P29274); test: Displacement of [3H]MSX2 from recombinant human adenosine A2a receptor expressed in HEK293 cells; type: cell-based
Chain of Adenosine receptor A2a (P29274 whole entry): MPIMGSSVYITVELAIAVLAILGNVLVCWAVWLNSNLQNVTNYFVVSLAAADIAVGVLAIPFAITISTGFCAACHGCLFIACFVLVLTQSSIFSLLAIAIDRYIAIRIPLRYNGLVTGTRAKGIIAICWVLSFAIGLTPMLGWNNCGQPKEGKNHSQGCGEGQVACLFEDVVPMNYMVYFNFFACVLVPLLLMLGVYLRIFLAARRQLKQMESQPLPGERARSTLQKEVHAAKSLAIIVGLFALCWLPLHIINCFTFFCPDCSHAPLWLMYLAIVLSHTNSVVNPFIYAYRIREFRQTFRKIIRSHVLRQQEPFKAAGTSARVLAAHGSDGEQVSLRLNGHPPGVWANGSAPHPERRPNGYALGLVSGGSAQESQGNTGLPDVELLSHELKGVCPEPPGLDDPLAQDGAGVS

[3] = target: T5, Amine oxidase [flavin-containing] A (Homo sapiens, UniProt P21397); test: Inhibition of recombinant human MAOA expressed in baculovirus infected BTI insect cells at 1 to 100 uM using p-tyramine as substrate preincubated for 30 mins followed by substrate addition and measured over 45 mins by horseradish peroxidase-Amplex Red-coupled fluorometric assay relative to control; details: 0.75 h; outline: as §1
T5 sequence (P21397 whole entry): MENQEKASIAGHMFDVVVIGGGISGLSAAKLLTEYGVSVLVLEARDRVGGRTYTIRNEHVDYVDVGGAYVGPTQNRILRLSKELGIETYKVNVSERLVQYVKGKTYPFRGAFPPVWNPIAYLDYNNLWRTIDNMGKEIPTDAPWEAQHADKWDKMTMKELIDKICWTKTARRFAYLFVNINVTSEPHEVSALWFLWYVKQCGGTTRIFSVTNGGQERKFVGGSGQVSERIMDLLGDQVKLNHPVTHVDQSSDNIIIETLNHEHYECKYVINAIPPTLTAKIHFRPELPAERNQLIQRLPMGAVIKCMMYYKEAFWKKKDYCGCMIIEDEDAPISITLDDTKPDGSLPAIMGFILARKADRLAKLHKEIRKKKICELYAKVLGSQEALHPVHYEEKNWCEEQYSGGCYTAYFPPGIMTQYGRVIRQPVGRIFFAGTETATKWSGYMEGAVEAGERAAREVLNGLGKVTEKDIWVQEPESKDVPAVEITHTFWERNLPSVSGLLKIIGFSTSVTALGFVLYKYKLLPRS

[4] = target: T5, Amine oxidase [flavin-containing] A; test: Inhibition of recombinant human MAOA expressed in baculovirus infected BTI insect cells using p-tyramine as substrate preincubated for 30 mins followed by substrate addition and measured over 45 mins by horseradish peroxidase-Amplex Red-coupled fluorometric assay; outline: as §1
[5] = target: T6, Adenosine receptor A1 (Homo sapiens) (UniProt P30542); test: Displacement of [3H]CCPA from recombinant human adenosine A1 receptor expressed in CHO cells at 1 uM relative to control; type: cell-based
T6 sequence (whole entry): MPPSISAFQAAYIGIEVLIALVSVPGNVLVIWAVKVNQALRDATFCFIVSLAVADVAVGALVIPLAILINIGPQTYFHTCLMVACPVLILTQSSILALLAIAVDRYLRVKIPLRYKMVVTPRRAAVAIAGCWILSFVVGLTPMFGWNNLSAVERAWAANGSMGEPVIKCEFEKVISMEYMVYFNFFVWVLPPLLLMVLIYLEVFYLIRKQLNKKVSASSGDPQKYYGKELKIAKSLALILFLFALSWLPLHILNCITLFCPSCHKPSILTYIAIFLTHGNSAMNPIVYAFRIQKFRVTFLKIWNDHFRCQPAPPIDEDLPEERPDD
Outline: (§2)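 Purchased membranes of CHO cells expressing human A1 ([3H]CCPA) or human A3 ([3H]PSB-11). A single high compound concentration is screened first; for potent compounds, full inhibition curves spanning 3 orders of magnitude. At least three independent experiments.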

Adenosine receptor A1 [6] = target: T7, Adenosine receptor A1 (Homo sapiens, UniProt P30542); test: Displacement of [3H]CCPA from recombinant human adenosine A1 receptor expressed in CHO cells; type: cell-based
T7 sequence (P30542 whole entry): T6 sequence (whole entry)

[7] = target: T8, Adenosine receptor A3 (Homo sapiens) (UniProt P0DMS8); test: Displacement of [3H]PSB11 from recombinant human adenosine A3 receptor expressed in CHO cells at 1 uM relative to control; type: cell-based; outline: as §2
T8 sequence (whole entry): T1 sequence (P0DMS8 whole entry)

[8] = target: T9, Adenosine receptor A2b (Homo sapiens) (UniProt P29275); test: Displacement of [3H]PSB603 from recombinant human adenosine A2b receptor expressed in HEK293 cells at 1 uM relative to control; type: cell-based
T9 sequence (whole entry): T3 sequence (P29275 whole entry)
Outline: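 Purchased membranes of HEK cells expressing human A2A ([3H]MSX-2) or human A2B ([3H]PSB-603). A single high compound concentration is screened first; for potent compounds, full inhibition curves spanning 3 orders of magnitude. At least three independent experiments.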

| Ki (Adenosine receptor A3) [µM] | IC50 [1] [µM] | Ki (Adenosine receptor A2b) [µM] | Ki (Adenosine receptor A1 [2]) [µM] | Ki (Adenosine receptor A2a) [µM] | inhibition (INH) [3] [%] | IC50 [4] [µM] | inhibition [5] [%] | Ki (Adenosine receptor A1 [6]) [µM] | inhibition [7] [%] | inhibition [8] [%] | SMILES |
| --- | --- | --- | --- | --- | --- | --- | --- | --- | --- | --- | --- |
| > 1 | 111 | > 1 |  | 0.784 | 7 | > 1 | 30 | > 1 | 15 | 3 | COc1ccccc1CN1CCn2c1nc1c2c(=O)n(C)c(=O)n1C |
| > 1 | 1.18 | > 1 | 0.486 | > 1 |  |  |  |  |  |  | Cn1c(=O)c2c(nc3n2CCCN3Cc2cc(Br)ccc2F)n(C)c1=O |
| > 1 | 0.426 | > 1 | 4.13 | > 1 | -2 | > 1 |  |  |  |  | Cn1c(=O)c2c(nc3n2CCCN3Cc2ccc(Br)cc2F)n(C)c1=O |
| > 1 | 0.275 | > 1 |  | 0.767 | 3 | > 1 | 21 | > 1 | 42 | 43 | Cn1c(=O)c2c(nc3n2CCCCN3Cc2ccccc2Br)n(C)c1=O |
| > 1 | 0.377 | > 1 | 4.9 | 8.91 | 2 | > 1 |  |  |  |  | Cn1c(=O)c2c(nc3n2CCCN3Cc2ccc(Cl)cc2F)n(C)c1=O |
| > 1 | 0.411 | > 1 | > 1 | > 1 |  |  |  |  |  |  | Cn1c(=O)c2c(nc3n2CCCN3Cc2ccc(F)cc2Cl)n(C)c1=O |
| > 1 | 0.583 | > 1 | 1.78 | 1.21 | -1 | > 1 |  |  |  |  | Cn1c(=O)c2c(nc3n2CCCN3Cc2ccccc2F)n(C)c1=O |
| > 1 | 1.92 | > 1 |  | 0.959 | 2 | > 1 | 13 | > 1 | 19 | 16 | COc1ccccc1CN1CCCCn2c1nc1c2c(=O)n(C)c(=O)n1C |

Second part, the molecule before the results:

| SMILES | Ki (Adenosine receptor A3) [µM] | IC50 [1] [µM] | Ki (Adenosine receptor A2b) [µM] | Ki (Adenosine receptor A1 [2]) [µM] | Ki (Adenosine receptor A2a) [µM] | inhibition (INH) [3] [%] | IC50 [4] [µM] | inhibition [5] [%] | Ki (Adenosine receptor A1 [6]) [µM] | inhibition [7] [%] | inhibition [8] [%] |
| --- | --- | --- | --- | --- | --- | --- | --- | --- | --- | --- | --- |
| COc1ccc(CN2CCCn3c2nc2c3c(=O)n(C)c(=O)n2C)cc1Cl | > 1 | 0.407 | > 1 | > 1 | 8 | 38 | > 100 |  |  |  |  |
| Cn1c(=O)c2c(nc3n2CCCN3Cc2cc(C(F)(F)F)ccc2Cl)n(C)c1=O | > 1 | 1.07 | > 1 | 0.931 | > 1 |  |  |  |  |  |  |
| Cn1c(=O)c2c(nc3n2CCCN3Cc2ccc(Cl)c(C(F)(F)F)c2)n(C)c1=O | > 1 | 0.31 | > 1 | > 1 | > 1 | 2 | > 1 |  |  |  |  |
| Cn1c(=O)c2c(nc3n2CCCCN3Cc2cccc(Br)c2)n(C)c1=O | > 1 | 0.371 | > 1 |  | > 1 | 6 | > 1 |  | 0.651 | 26 | 41 |
| Cn1c(=O)c2c(nc3n2CCCN3Cc2ccc(Cl)c(F)c2)n(C)c1=O | > 1 | 0.264 | > 1 | > 1 | > 1 | 9 | > 100 |  |  |  |  |
| COc1ccc(Cl)c(CN2CCCn3c2nc2c3c(=O)n(C)c(=O)n2C)c1F |  | 0.84 |  | 0.927 | 0.627 | 16 | > 100 |  |  |  |  |
| Cn1c(=O)c2c(nc3n2CCCN3Cc2cccc(Br)c2)n(C)c1=O | > 1 | 0.396 | > 1 | 0.965 | 1.7 | -1 | > 1 |  |  |  |  |
| Cc1cccc(CN2CCCn3c2nc2c3c(=O)n(C)c(=O)n2C)c1 | > 1 | 0.313 | > 1 | 1.91 | > 1 | 17 | > 100 |  |  |  |  |
| Cn1c(=O)c2c(nc3n2CCCCN3Cc2ccc(Cl)cc2Cl)n(C)c1=O | > 1 | 0.282 | > 1 |  | 1.58 | -2 | > 1 | 16 | > 1 | 31 | 5 |
| Cn1c(=O)c2c(nc3n2CCCN3Cc2cc(Cl)ccc2Cl)n(C)c1=O | > 1 | 0.758 | > 1 | 3.02 | > 1 |  |  |  |  |  |  |
| Cn1c(=O)c2c(nc3n2CCCN3Cc2ccc(C(C)(C)C)cc2)n(C)c1=O |  | 1.35 |  |  |  |  |  |  |  |  |  |
| Cn1c(=O)c2c(nc3n2CCCN3Cc2ccc(F)c(Br)c2)n(C)c1=O | > 1 | 0.346 | > 1 | 4.36 | 8.27 | 1 | > 1 |  |  |  |  |
